Experimental data from ChEMBL document CHEMBL1125079, “A unified approach to systematic isosteric substitution for acidic groups and application to NMDA antagonists related to 2-amino-7-phosphonoheptanoate” (J Med Chem, 1990).

What was measured:
[1] = molecular target: Glutamate receptor ionotropic, kainate (Rattus norvegicus) (UniProt P22756+Q01812+P42260+P42264+Q63273); assay: Inhibition at Ionotropic glutamate receptor kainate was determined at a concentration of 200 uM in rat cerebellar slices
Rattus norvegicus = species on record: Rattus norvegicus; assay: Tested for inhibition of NMDA-induced cyclic GMP increase in rat cerebellar slices; type: functional
[2] = Dissociation constant (pKa); type: physicochemical
How it was run: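 Measured in water at 23 °C from UV absorbance versus pH, using a pH meter calibrated with pH 5, 7 and 9 buffers. pH was stepped with 6 N HCl or NaOH to give 7–15 readings spanning the expected pKa, at 2–4 wavelengths with flow stopped. Spectra at pH 3 and 10 checked for decomposition. Simplex curve fit gave the pKa, reported as mean ± SD across wavelengths.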

[3] = Potentiometric pKa(in 25 mL of water) of the compound.; type: physicochemical
[4] = potentiometric pKa(in 25 mL of 1 M NaCl) of the compound.; type: physicochemical

| Compound | IC50 (Rattus norvegicus) [µM] | pKa [2] | also measured |
| --- | --- | --- | --- |
| Nc1ccccc1SCCCCCC(N)C(=O)O (stereo not drawn) | 140 | – | inhibition [1]: 20% |
| O=S(=O)(Cc1ccccc1)c1ncc[nH]1 | – | 8.67 | – |
| [O-][S+](Cc1ccccc1)c1nc(O)n[nH]1 (stereo not drawn) | – | 5.2 | – |
| NC(CCCCCSc1ccccc1O)C(=O)O (stereo not drawn) | 310 | 9.35 | – |
| NC(CCCCC[S+]([O-])c1ccccc1O)C(=O)O (stereo not drawn) | > 10000 | – | – |
| NC(CCCCCSc1cc(Cl)ccc1O)C(=O)O (stereo not drawn) | 220 | 8.55 | – |
| O=S(=O)(Cc1ccccc1)c1nc(O)n[nH]1 | – | 4.79 | – |
| c1ccc(CSc2c[nH]nn2)cc1 | – | 8.2 | – |
| O=S(=O)(Cc1ccccc1)c1c[nH]nn1 | – | 5.15 | – |
| O=S(=O)(Cc1ccccc1)c1nc[nH]n1 | – | 6.23 | – |
| c1ccc(CSc2ncc[nH]2)cc1 | – | 11.6 | – |
| NC(CCCCCP(=O)(O)O)C(=O)O (stereo not drawn) [AP-7] | 35 | 2.64 | pKa [3]: 7.72; pKa [4]: 9.84 |

More lines, main results first:

| IC50 (Rattus norvegicus) [µM] | pKa [2] | Compound | also measured |
| --- | --- | --- | --- |
| > 10000 | – | NC(CCCSc1ccccc1O)C(=O)O (stereo not drawn) | – |
| – | 9.8 | [O-][S+](Cc1ccccc1)c1ncc[nH]1 (stereo not drawn) | – |
| – | 7.85 | Oc1n[nH]c(SCc2ccccc2)n1 | – |
| – | 7.38 | [O-][S+](Cc1ccccc1)c1nc[nH]n1 (stereo not drawn) | – |
| > 10000 | – | N[C@H](CCCCSc1cc(Cl)ccc1O)C(=O)O | – |
| – | 9.5 | c1ccc(CSc2nc[nH]n2)cc1 | – |
| – | 6.09 | [O-][S+](Cc1ccccc1)c1c[nH]nn1 (stereo not drawn) | – |
| > 10000 | 7.38 | NC(CCCCCS(=O)(=O)c1ccccc1O)C(=O)O (stereo not drawn) | – |
| 260 | – | NC(CCCSc1cc(Cl)ccc1O)C(=O)O (stereo not drawn) | – |
